Experimental data as given in ChEMBL document CHEMBL1124929, “Indolo[2,1-a]isoquinolines. Syntheses, steroid hormone receptor binding affinities, and cytostatic activity” (1990).

Legend:
MDA-MB-231 [1] = test: Effect on [3H]thymidine incorporation into MDA-MB 231 human breast cancer cells at 1x10E-5 M; assay type: functional
Procedure, shortened: (§1)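 Cells were seeded at ~2 × 10⁴ per well, treated from the next day in 0.1% DMSO, with DMSO controls. MCF-7 cells were held in charcoal-stripped NCS for 2 weeks, treated for 5 days and re-dosed on day 4. MDA-MB 231 cells were grown in McCoy 5a/10% NCS and treated for 2 days. At the end, 1 µCi [³H]thymidine per well was added for 2 h. Result is % T/C, mean of three experiments × six dishes.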

MDA-MB-231 [2] = test: Effect on [3H]-thymidine incorporation into MDA-MB 231 human breast cancer cells at 1x10E-6M; assay type: functional; procedure, shortened: as §1
MDA-MB-231 [3] = test: Cytostatic effect on hormone-independent MDA-MB 231 human breast cancer cell proliferation at5x10E-6M; assay type: functional
Procedure, shortened: (§2)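 Cells were plated at about 2 × 10⁴ per well in six-well dishes. MCF-7 cells were grown in modified improved MEM with 5% NCS, switched to charcoal-treated NCS two weeks before the test, and exposed for 5 days with a re-dose on day 4. MDA-MB 231 cells were grown in McCoy 5a with 10% NCS and exposed for 2 days. Compounds were given 1 day after plating in 0.1% DMSO, with DMSO-matched controls. Read-out was cell number as % T/C, mean of three experiments with six dishes.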

MCF7 [4] = test: Effect on hormone-dependent MCF-7 human breast cancer cell proliferation at 1x10E-7M; assay type: functional; procedure, shortened: as §2
MCF7 [5] = test: Effect on [3H]thymidine incorporation into MCF-7 human breast cancer cells at 1x10E-7M; assay type: functional; procedure, shortened: as §1
MCF7 [6] = test: Effect on hormone-dependent MCF-7 human breast cancer cell proliferation at 5x10E-6M; assay type: functional; procedure, shortened: as §2
MCF7 [7] = test: Effect on [3H]thymidine incorporation into MCF-7 human breast cancer cells at 5x10E-6M; assay type: functional; procedure, shortened: as §1
MCF7 [8] = test: Effect on hormone-dependent MCF-7 human breast cancer cell proliferation at 1x10E-5 M; assay type: functional; procedure, shortened: as §2
MCF7 [9] = test: Effect on [3H]thymidine incorporation into MCF-7 human breast cancer cells at 1x10E-5 M; assay type: functional; procedure, shortened: as §1
MCF7 [10] = test: Effect on hormone-dependent MCF-7 human breast cancer cell proliferation at 1x10E-6M; assay type: functional; procedure, shortened: as §2
[11] = biological target: T1, Estrogen receptor (Mus musculus) (UniProt O08537+P19785); test: Estrogenic activity in uterotrophic assay in immature mice at 125 ug subcutaneous dose; assay type: functional
T1 sequence (O08537 whole entry, looked up): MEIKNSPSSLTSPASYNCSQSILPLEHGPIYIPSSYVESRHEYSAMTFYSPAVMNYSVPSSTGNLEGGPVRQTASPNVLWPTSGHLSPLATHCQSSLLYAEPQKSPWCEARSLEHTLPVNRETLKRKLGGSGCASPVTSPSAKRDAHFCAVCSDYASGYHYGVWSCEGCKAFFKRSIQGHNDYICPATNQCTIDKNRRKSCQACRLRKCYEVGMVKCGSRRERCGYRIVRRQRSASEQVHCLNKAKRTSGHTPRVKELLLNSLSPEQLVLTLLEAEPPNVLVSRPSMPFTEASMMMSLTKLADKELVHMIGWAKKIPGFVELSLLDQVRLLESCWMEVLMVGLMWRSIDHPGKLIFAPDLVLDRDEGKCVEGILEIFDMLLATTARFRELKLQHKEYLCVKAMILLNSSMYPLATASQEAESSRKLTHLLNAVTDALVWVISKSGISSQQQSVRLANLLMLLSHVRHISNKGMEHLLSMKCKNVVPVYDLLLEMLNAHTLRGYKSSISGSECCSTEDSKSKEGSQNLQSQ
T1 sequence (P19785 whole entry, looked up): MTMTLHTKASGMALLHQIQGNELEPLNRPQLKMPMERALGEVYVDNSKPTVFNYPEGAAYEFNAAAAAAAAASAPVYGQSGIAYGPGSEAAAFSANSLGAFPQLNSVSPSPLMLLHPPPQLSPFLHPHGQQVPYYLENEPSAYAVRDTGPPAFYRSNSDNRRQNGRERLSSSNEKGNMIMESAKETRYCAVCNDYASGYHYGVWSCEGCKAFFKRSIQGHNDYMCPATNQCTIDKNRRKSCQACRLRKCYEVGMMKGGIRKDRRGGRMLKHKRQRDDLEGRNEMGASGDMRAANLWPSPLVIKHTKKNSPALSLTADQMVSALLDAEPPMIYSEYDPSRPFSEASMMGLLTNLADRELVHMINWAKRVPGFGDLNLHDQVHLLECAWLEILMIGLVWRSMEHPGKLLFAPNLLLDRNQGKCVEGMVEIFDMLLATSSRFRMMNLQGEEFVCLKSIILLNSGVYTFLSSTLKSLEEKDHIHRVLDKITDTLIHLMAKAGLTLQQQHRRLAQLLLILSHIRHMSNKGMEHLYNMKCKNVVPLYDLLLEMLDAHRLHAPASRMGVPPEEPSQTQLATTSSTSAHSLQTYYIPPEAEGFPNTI
Procedure, shortened: (§3)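 Immature female NMRI mice, 20 days old, in groups of 6-10, were dosed sc once daily for three consecutive days. Compounds were given in PEG/0.9% saline 1:1; vehicle controls were included. Animals were killed 24 h after the last dose. Uteri were fixed in Bouin solution and the effect was taken as uterine dry weight (mg)/body weight (g) ×100, given as mean ± SD.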

[12] = biological target: T1, Estrogen receptor (Mus musculus); test: (§4) Estrogenic activity in uterotrophic assay in immature mice at 2 ug subcutaneous dose; assay type: functional; procedure, shortened: as §3
[13] = biological target: T1, Estrogen receptor (Mus musculus); test: Estrogenic activity in uterotrophic assay in immature mice at 50.0 ug subcutaneous dose; assay type: functional; procedure, shortened: as §3
[14] = biological target: T1, Estrogen receptor (Mus musculus); test: as §4; assay type: functional; procedure, shortened: as §3; remark: listed apart in the source
[15] = biological target: T1, Estrogen receptor (Mus musculus); test: Estrogenic activity in uterotrophic assay in immature mice at 10.0 ug subcutaneous dose; assay type: functional; procedure, shortened: as §3
[16] = biological target: T1, Estrogen receptor (Mus musculus); test: Inhibition of 0.4 ug estrone-stimulated uterine growth in mice at 10.0 ug subcutaneous dose; assay type: functional
Procedure, shortened: (§5)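 Immature 20-day-old female NMRI mice received sc injections on three consecutive days. Each injection held 0.4 µg estrone plus the compound in PEG/saline 1:1. […] Significance was tested by Mann-Whitney U test.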

[17] = biological target: T1, Estrogen receptor (Mus musculus); test: Inhibition of 0.4 ug estrone-stimulated uterine growth in mice at 125 ug subcutaneous dose; p<0.01; assay type: functional; procedure, shortened: as §5
[18] = biological target: T2, Androgen receptor (Mus musculus) (UniProt P19091); test: Inhibition of testosterone-stimulated seminal vesicle growth in castrated mice supplemented with 0.3 mg of TP at 1000.0 ug; assay type: functional
T2 sequence (whole entry): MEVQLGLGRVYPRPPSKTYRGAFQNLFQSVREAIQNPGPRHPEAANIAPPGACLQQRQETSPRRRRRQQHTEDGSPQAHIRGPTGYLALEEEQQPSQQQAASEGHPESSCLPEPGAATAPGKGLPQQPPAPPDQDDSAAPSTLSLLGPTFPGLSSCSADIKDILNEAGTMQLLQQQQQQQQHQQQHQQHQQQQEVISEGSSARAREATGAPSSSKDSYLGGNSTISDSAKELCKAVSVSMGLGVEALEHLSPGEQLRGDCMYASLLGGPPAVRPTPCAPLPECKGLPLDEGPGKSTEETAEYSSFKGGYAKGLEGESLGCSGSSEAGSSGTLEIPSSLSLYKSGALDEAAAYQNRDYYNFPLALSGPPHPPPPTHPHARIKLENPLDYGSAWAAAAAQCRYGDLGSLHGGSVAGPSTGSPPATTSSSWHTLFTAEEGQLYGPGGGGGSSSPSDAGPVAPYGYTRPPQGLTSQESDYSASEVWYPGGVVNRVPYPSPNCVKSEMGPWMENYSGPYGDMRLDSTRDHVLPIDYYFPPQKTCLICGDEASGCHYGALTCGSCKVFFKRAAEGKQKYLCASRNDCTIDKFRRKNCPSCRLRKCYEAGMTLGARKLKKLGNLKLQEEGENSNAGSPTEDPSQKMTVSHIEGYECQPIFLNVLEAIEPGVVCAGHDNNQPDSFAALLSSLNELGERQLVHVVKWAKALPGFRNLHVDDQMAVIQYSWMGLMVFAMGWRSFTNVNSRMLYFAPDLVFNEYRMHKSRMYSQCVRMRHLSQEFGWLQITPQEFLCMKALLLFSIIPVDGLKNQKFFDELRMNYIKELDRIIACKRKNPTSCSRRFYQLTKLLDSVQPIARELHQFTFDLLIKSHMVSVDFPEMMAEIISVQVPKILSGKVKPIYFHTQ
Procedure, shortened: (§6)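 Adult male mice, 23–25 g, six per group, were used intact or castrated via the scrotal route under ether 5 days before the test. Castrates received 0.3 mg testosterone propionate daily. Compounds were injected daily in olive oil for nine days. Seminal vesicles were taken 24 h later, fixed in Bouin solution, dried overnight at 100 °C and weighed. Result is organ mg/body g ×100; % inhibition = [1 − treated/control] × 100.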

[19] = biological target: T1, Estrogen receptor (Mus musculus); test: Inhibition of 0.4 ug estrone-stimulated uterine growth in mice at 50.0 ug subcutaneous dose; p<0.01; assay type: functional; procedure, shortened: as §5
Bos taurus = species: Bos taurus; test: Relative binding affinity(RBA) as ratio of progesterone and compound required to displace [3H]-org 2058 binding to Progesterone receptor by 50%
Procedure, shortened: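 Receptor source was calf uterine cytosol (105000g supernatant, 3 mg/mL protein in assay). Buffers were Tris/EDTA pH 7.4, with NaN₃ for ER, molybdate/glycerol for AR, and sucrose for PR. Tracers were 1 nM [³H]estradiol, [³H]mibolerone or [³H]Org 2058. Incubation was at 0–4 °C for 16 h (ER) or 2 h (AR, PR), with 4–6 competitor concentrations. Nonspecific binding used 2 µM of the unlabeled hormone. Separation was by dextran-coated charcoal. RBA is the ratio of IC50 values for hormone and compound ×100, mean of two triplicate experiments.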

[20] = biological target: T2, Androgen receptor (Mus musculus); test: Relative effect on seminal vesicle weight in adult and castrated mice at 1000 ug dose; assay type: functional, tissue-based; procedure, shortened: as §6
[21] = biological target: T2, Androgen receptor (Mus musculus); test: Relative effect on seminal vesicle weight in adult and castrated mice supplemented with 0.3 mg TP at 1000 ug dose; assay type: functional, tissue-based; procedure, shortened: as §6

- Effect [11]: 39.5
- Effect [12]: 18.5
- Effect [13]: 35.8
- Effect [14]: 52.3
- Effect [15]: 25.5
- inhibition [16]: 12.2%
- inhibition [17]: 42%
- inhibition [18]: 17%
- inhibition [19]: 25.9%
- RBA (Bos taurus): 0.13
- Relative seminal vesicle weight [20]: 38.3
- Relative seminal vesicle weight [21]: 187
SMILES: CCC1Cc2cc(OC(C)=O)ccc2-c2cc3cc(OC(C)=O)ccc3n21 (configuration not stated)
- T/C (MDA-MB-231 [1]): 4%
- T/C (MDA-MB-231 [2]): 45%
- T/C (MDA-MB-231 [3]): 4%
- T/C (MCF7 [4]): 80%
- T/C (MCF7 [5]): 63%
- T/C (MCF7 [6]): 10%
- T/C (MCF7 [7]): 4%
- T/C (MCF7 [8]): 8%
- T/C (MCF7 [9]): 2%
- T/C (MCF7 [10]): 45%
